Calls of active or inactive are those of the source. No cut-off for these calls is given here.
Tests used:
[1] = molecular target: T1, Prostaglandin G/H synthase 2 (Homo sapiens) (UniProt P35354); assay: Inhibition of COX2 in LPS-stimulated human monocytes assessed as inhibition of arachidonic acid-stimulated PGE2 production at 100 uM pre-incubated for 30 mins before addition of arachidonic acid measured after 15 mins by EIA; type: cell-based
T1 sequence (whole entry): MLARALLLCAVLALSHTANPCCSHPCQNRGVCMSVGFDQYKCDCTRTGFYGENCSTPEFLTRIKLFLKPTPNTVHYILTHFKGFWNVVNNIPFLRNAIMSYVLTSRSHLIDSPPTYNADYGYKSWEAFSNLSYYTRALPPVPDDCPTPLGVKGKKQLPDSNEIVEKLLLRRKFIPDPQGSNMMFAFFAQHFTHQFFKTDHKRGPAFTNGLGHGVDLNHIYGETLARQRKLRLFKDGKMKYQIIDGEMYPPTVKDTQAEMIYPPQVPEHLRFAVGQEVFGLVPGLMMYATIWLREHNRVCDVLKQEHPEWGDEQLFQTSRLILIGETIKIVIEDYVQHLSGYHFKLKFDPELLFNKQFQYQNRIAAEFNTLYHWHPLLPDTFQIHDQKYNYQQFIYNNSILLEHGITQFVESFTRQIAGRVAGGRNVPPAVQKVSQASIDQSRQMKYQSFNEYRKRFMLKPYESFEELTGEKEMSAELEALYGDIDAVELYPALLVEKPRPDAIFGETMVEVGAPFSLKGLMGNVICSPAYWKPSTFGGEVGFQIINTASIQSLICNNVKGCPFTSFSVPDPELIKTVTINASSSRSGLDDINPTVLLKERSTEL
Summary of the method: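 Human monocytes (10⁶ cells/mL) induced with LPS for 18 h at 37 °C, 5% CO2, then resuspended in FCS-free RPMI-1640. Compound (from 200-fold DMSO stocks) added for 30 min, then arachidonic acid (100 µM) for 15 min. Supernatant PGE2 by EIA. % inhibition versus untreated control, minus no-arachidonate background.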

[2] = molecular target: Prostaglandin G/H synthase 1 (Homo sapiens) (UniProt P23219); assay: Inhibition of COX1 in human platelets assessed as inhibition of A23187-stimulated TXB2 production at 100 uM pre-incubated for 30 mins before addition of A23187 measured after 10 mins by EIA
Summary of the method: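 Washed human platelets (10⁸ cells/mL) incubated 30 min at 37 °C with compound, diluted from 400-fold DMSO stocks. A23187 (2 µM) then added for 10 min at 37 °C, and reaction stopped with methanol. Supernatant TXB2 measured by EIA. % inhibition versus untreated control, after subtracting no-ionophore background.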

[3] = tested on: Rattus norvegicus; assay: Antiinflammatory activity in Wistar rat assessed as inhibition of carrageenan-induced paw edema at dose equimolar to 120 mg/kg aspirin, administered intragastrically immediately after carrageenan challenge measured after 3 hrs by water plethysmometer relative to control; type: functional; conditions: po, route intragastric
Summary of the method: (§1)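 Male Wistar rats (180–200 g). Edema induced by intraplantar 0.1 mL of 1% carrageenan in 1% CMC into the right hindpaw. Compounds given intragastrically in 1% CMC (10 mL/kg) immediately afterwards. Aspirin at 120 mg/kg, others equimolar. Paw volume by water plethysmometer before and at 3 h. Reported as % inhibition versus vehicle (=100). Groups of 6–8, mean ± SEM, Dunnett's test.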

[4] = tested on: Rattus norvegicus; assay: Ulcerogenicity in Wistar rat assessed as damage in gastric mucosa-lesion index at dose equimolar to 120 mg/kg aspirin, administered intragastrically after 3 hrs by stereomicroscopy; type: toxicity, organism-based; set-up: dose 120 mg/kg, route intragastric; conditions: in vivo, po
Summary of the method: (§2)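 Male Wistar rats (180–200 g), fasted 24 h with water available. Groups of 8–10 given aspirin 120 mg/kg intragastrically, or equimolar doses, in 1% CMC. Killed 3 h later. Glandular mucosa examined under stereomicroscope. Each hemorrhagic lesion scored by greatest length and summed as lesion index. Mean ± SEM, ANOVA with Newman–Keuls test.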

[5] = Stability of the compound in 0.1 M HCl at pH 1 assessed as compound remaining at 100 uM after 3 hrs by RP-HPLC analysis; type: physicochemical; conditions: read-out: Stability
[6] = Antiaggregatory activity in human platelet rich plasma assessed as inhibition of collagen-induced platelet aggregation at 300 uM preincubated for 10 mins before collagen challenge measured after 10 mins by aggregometry; type: functional
Summary of the method: (§3)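 PRP from citrated human blood (200g, 20 min). Compound preincubated 10 min, then submaximal collagen (0.8–1.5 µg/mL) added. Light transmission recorded at 37 °C under stirring (1000 rpm) for 10 min. Vehicle 0.5% DMSO. Result is % inhibition versus control. IC50 by nonlinear regression, otherwise % inhibition at 300 µM. At least five experiments.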

[7] = Stability of the compound in human serum assessed as half life at 200 uM by RP-HPLC analysis; type: ADME, cell-free
Summary of the method: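 Compound added from 10 mM acetonitrile stock to human serum preheated to 37 °C. Disappearance followed by RP-HPLC (C18; acetonitrile/water 55:45, 0.1% TFA). Half-life from pseudo-first-order fit.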

[8] = Stability of the compound in phosphate buffer at pH 7.4 assessed as half life at 100 uM by RP-HPLC analysis; type: physicochemical
Summary of the method: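 Compound held at 37 °C, final concentration 100 µM. Aliquots taken over time and analysed by RP-HPLC (C18; acetonitrile/water 55:45 with 0.1% TFA). Pseudo-first-order rate constants and half-lives obtained by fitting remaining ester versus time to one-phase exponential decay.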

[9] = Antiaggregatory activity in human platelet rich plasma assessed as inhibition of collagen-induced platelet aggregation preincubated for 10 mins before collagen challenge measured after 10 mins by aggregometry; type: functional; summary of the method: as §3
[10] = molecular target: T2, Thromboxane A2 receptor (Homo sapiens, UniProt P21731); assay: Antagonist activity at thromboxane receptor in human blood assessed as inhibition of U-46619-induced effect; type: functional
T2 sequence (P21731 whole entry): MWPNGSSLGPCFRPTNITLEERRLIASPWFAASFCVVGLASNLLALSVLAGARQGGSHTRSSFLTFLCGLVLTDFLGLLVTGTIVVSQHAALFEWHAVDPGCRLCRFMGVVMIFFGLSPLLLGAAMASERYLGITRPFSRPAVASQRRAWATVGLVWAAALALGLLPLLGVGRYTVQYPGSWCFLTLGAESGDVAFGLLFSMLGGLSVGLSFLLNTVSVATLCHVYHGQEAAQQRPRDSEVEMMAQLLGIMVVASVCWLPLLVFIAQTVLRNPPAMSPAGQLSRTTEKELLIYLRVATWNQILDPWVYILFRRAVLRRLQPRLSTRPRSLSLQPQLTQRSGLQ
Summary of the method: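 Citrated human blood pretreated with 1 mM acetylsalicylic acid; PRP made by 200g spin for 20 min. PRP incubated with compound or vehicle (0.5% DMSO), then challenged with U-46619 (0.5–2.5 µM). Aggregation recorded as light transmission at 37 °C with stirring. At least four experiments per compound.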

[11] = tested on: Rattus norvegicus; assay: Antiinflammatory activity in Wistar rat assessed as inhibition of carrageenan-induced paw edema at 120 mg/kg, administered intragastrically immediately after carrageenan challenge measured after 3 hrs by water plethysmometer relative to control; type: functional; conditions: po, route intragastric; summary of the method: as §1
[12] = Stability of the compound in phosphate buffer at pH 7.4 assessed as compound remaining at 100 uM after 3 hrs by RP-HPLC analysis; type: physicochemical; conditions: read-out: Stability
Summary of the method: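 Each compound was incubated in pH 7.4 aqueous buffer at a final 100 µM and held at 37 ± 0.5 °C. Aliquots taken at timed intervals were run on RP-HPLC (C18; acetonitrile/water 55:45 with 0.1% TFA; 1.2 mL/min), calibrated linearly over 1–200 µM. Remaining ester versus time was fitted to one-phase exponential decay.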

[13] = tested on: Rattus norvegicus; assay: Ulcerogenicity in Wistar rat assessed as damage in gastric mucosa-lesion index at 120 mg/kg, administered intragastrically after 3 hrs by stereomicroscopy; type: toxicity, organism-based; set-up: dose 120 mg/kg, route intragastric; conditions: in vivo, po; summary of the method: as §2
[14] = tested on: Aorta; assay: Vasodilatory activity in Wistar rat thoracic aorta assessed as relaxation of L-phenylephrine-induced vasoconstriction; type: functional, tissue-based
Summary of the method: (§4)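 Rat aortic strips equilibrated 120 min, then contracted with phenylephrine. At plateau, cumulative concentrations of vasodilator added. Tension recorded isometrically. Results given as EC50 ± SE. Where tested, ODQ was added to the bath 5 min before contraction.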

[15] = tested on: Aorta; assay: Vasodilatory activity in Wistar rat thoracic aorta assessed as relaxation of L-phenylephrine-induced vasoconstriction in presence of 1 uM sGC inhibitor ODQ; type: functional, tissue-based; summary of the method: as §4
[16] = Antiaggregatory activity in human platelet rich plasma assessed as inhibition of collagen-induced platelet aggregation preincubated for 10 mins before collagen challenge measured after 10 mins by aggregometry in presence of 50 uM of sGC inhibitor ODQ; type: functional
Summary of the method: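 Collagen-induced aggregation in human PRP run as in the standard assay, with the sGC inhibitor ODQ (50 µM) present. Compound preincubated 10 min before submaximal collagen (0.8–1.5 µg/mL). Light transmission followed 10 min at 37 °C. At least five experiments.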

Prostaglandin G/H synthase 1 (Homo sapiens), sequence (P23219 whole entry): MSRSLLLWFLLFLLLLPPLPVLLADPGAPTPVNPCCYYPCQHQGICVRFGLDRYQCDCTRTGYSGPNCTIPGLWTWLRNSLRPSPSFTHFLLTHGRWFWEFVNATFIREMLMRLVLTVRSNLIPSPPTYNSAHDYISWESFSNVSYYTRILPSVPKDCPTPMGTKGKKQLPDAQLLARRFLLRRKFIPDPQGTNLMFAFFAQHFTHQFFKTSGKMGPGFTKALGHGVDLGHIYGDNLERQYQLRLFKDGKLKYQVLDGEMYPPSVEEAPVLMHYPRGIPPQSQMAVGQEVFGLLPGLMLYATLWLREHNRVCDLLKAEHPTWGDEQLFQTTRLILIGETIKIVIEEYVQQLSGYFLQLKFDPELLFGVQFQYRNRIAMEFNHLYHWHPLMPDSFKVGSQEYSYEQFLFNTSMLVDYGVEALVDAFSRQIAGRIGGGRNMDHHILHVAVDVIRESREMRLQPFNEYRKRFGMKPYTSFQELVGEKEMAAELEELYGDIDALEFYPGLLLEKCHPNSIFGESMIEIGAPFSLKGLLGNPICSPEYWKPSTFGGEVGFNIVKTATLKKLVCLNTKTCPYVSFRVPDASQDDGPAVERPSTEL

Compound	inhibition [1]	inhibition [2]	inhibition in vivo [3]	UI [4]	remaining at 3 h, 100 µM [5]	inhibition at 300 µM [6]	half-life at 200 µM [7]	half-life at 100 µM [8]	IC50 [9]	IC50 [10]	inhibition in vivo at 120 mg/kg ([3]; dose 120 mg/kg)	inhibition in vivo at 120 mg/kg [11]	remaining at 3 h, 100 µM [12]	UI [13]	Activity [14]	EC50 [14]	EC50 [15]	IC50 [16]
N#Cc1nonc1CSCC(=O)Oc1ccccc1C(=O)O	inactive	inactive	38.9%	0.2 mm	96%	36%	14 min	38 min	–	–	–	–	–	–	–	–	–	–
O=C(CCOc1nonc1S(=O)(=O)c1ccccc1)Oc1ccccc1C(=O)O	inactive	inactive	38.8%	0.3 mm	97%	2.6%	35 min	370 min	–	–	–	–	–	–	–	–	–	–
NC(=O)c1nonc1CSCC(=O)Oc1ccccc1C(=O)O	inactive	inactive	39.6%	0.3 mm	97%	–	27 min	50 min	144 µM	39 µM	–	–	–	–	–	–	–	–
O=C(O)c1ccccc1O [SALICYLIC ACID]	–	–	–	1.1 mm	–	–	–	–	–	–	36.8%	–	–	–	–	–	–	–
CC(=O)Oc1ccccc1C(=O)O [ASPIRIN]	–	–	–	–	90%	–	63 min	–	54 µM	–	–	43%	90%	50 mm	–	–	–	–
N#Cc1c(CSCC(=O)Oc2ccccc2C(=O)O)no[n+]1[O-]	inactive	inactive	54.9%	1.2 mm	96%	–	13 min	33 min	7.3 µM	–	–	–	–	–	Dose-dependent effect	0.04 µM	2400 nM	88 µM
O=C(CCOc1no[n+]([O-])c1-c1ccccc1)Oc1ccccc1C(=O)O	inactive	inactive	37.6%	0.3 mm	98%	17%	35 min	288 min	–	–	–	–	–	–	Dose-dependent effect	11 µM	–	–
O=C(CCOc1no[n+]([O-])c1S(=O)(=O)c1ccccc1)Oc1ccccc1C(=O)O	inactive	inactive	49.6%	0.4 mm	96%	–	30 min	360 min	7.8 µM	–	–	–	–	–	Dose-dependent effect	0.014 µM	970 nM	152 µM
NC(=O)c1c(CSCC(=O)Oc2ccccc2C(=O)O)no[n+]1[O-]	inactive	inactive	39.4%	–	97%	–	27 min	45 min	66 µM	38 µM	–	–	–	–	Dose-dependent effect	23 µM	–	59 µM
O=C(CCOc1nonc1-c1ccccc1)Oc1ccccc1C(=O)O	inactive	inactive	38.6%	1.2 mm	98%	12%	40 min	318 min	–	–	–	–	–	–	–	–	–	–
